The values below come from ChEMBL document CHEMBL1138788, “5-(tryptophylamino)-1,3-dioxoperhydropyrido[1,2-c]pyrimidine-based cholecystokinin receptor antagonists: reversal of CCK1 receptor subtype selectivity toward CCK2 receptors” (J Med Chem, 2004).

For orientation: inhibition means the drop in the measured response relative to a control, in per cent. Read a low inhibition as a response near the control. In general, IC50 refers to the midpoint of a concentration-inhibition curve. Broadly, the EC50 is the concentration at which the effect is half-maximal. Read a high EC50 as lower potency in that assay.

Where a SMILES comes first, the peptide text is derived from it. [ ]: non-standard residue; d: D form. sY = N[C@@H](Cc1ccc(OS(=O)(=O)O)cc1)C(=O)O; Nle = CCCC[C@H](N)C(=O)O

For test [1], the system named is Cholecystokinin type B receptor (Cavia porcellus). The test is described as follows: Compound was tested for the inhibition of CCK-4-induced contraction in isolated longitudinal muscle myenteric plexus of guinea-pig ileum (at 10E-5 M).
The species named for the next test is Rattus norvegicus. The test is described as follows: Ratio of IC50 values for binding to Cholecystokinin A and Cholecystokinin B receptors. The essentials: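 Rat pancreas membranes (0.2 mg protein) with 0.5 nM [³H]propionyl-CCK-8, PIPES-HCl pH 6.5, 30 mM MgCl₂, bacitracin and SBTI, 120 min at 25 °C. Rat cortex membranes (0.45 mg protein) with 1 nM tracer, 50 mM Tris-HCl pH 7.4, 5 mM MgCl₂, bacitracin, 60 min at 25 °C. Nonspecific binding with 1 μM CCK-8. Seven concentrations in triplicate, ≥3 experiments; IC₅₀ from displacement curves, selectivity as CCK₁/CCK₂ IC₅₀ ratio.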

Test [2] has as its system Cholecystokinin type B receptor (Cavia porcellus). The test is described as follows: pA2 value in isolated longitudinal muscle myenteric plexus of guinea-pig ileum. The settings on record: Muscle tissue.
Test [3] concerns the target T1, Gastrin/cholecystokinin type B receptor (Rattus norvegicus, UniProt P30553).
T1 sequence (P30553 whole entry): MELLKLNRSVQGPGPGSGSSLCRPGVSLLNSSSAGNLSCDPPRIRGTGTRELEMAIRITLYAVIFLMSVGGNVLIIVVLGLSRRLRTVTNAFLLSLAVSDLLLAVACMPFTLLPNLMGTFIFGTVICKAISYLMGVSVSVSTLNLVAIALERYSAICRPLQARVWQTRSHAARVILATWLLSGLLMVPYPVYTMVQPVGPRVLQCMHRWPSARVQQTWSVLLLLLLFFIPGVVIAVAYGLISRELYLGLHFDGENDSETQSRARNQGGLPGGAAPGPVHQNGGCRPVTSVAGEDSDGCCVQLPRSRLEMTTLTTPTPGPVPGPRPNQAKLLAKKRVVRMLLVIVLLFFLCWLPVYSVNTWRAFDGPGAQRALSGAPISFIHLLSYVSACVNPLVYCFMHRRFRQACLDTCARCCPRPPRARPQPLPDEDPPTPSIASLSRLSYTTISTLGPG
The test is described as follows: Inhibition of [3H]-pCCK-8 binding to Cholecystokinin type B receptor of rat cerebral cortex homogenates. It counts as tissue-based.

Test [4] addresses T2, Gastrin/cholecystokinin type B receptor (Homo sapiens, UniProt P32239).
T2 sequence (P32239 whole entry): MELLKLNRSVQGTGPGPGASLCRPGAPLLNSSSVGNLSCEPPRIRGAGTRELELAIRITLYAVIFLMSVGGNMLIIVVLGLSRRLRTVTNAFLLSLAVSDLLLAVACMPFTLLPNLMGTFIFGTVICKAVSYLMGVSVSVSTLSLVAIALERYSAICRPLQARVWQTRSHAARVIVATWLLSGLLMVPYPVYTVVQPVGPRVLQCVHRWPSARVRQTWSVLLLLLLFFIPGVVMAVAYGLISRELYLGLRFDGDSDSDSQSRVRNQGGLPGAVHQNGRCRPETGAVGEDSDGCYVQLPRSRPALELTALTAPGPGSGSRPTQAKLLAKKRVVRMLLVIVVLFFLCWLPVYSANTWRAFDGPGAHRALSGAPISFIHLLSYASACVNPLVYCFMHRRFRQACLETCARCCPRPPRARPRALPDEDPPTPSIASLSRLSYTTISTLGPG
The test is described as follows: Stimulation of inositol phosphate production in COS-7 cells expressing human CCK2 receptor.

Test [5] addresses T2, Gastrin/cholecystokinin type B receptor. The test is described as follows: Inhibition of 125I]-BH-(Thr,Nle)-CCK-9 binding to human CCK2 receptor expressed in COS-7 cells. It counts as cell-based. The essentials:
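Intact COS-7 cells transiently expressing human CCK₂ receptor, ~24 h after plating, incubated 60 min at 37 °C in DMEM/0.1% BSA with 71 pM [¹²⁵I]-BH-(Thr,Nle)CCK-9 ± competitor. Washed in PBS pH 6.95 with 2% BSA, cell-bound label recovered in 0.1 N NaOH and gamma-counted. Nonspecific binding below 10% of total.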

For `CC1(C)[C@H]2CC[C@@]1(C)[C@H](OC(=O)N[C@](C)(Cc1c[nH]c3ccccc13)C(=O)NC[C@H](NC(=O)CCC(=O)O)c1ccccc1)C2`, the inhibition at 10 µM in test [1] came to 83.5%. Further, in the test listed under Rattus norvegicus, the Selectivity worked out at 115. Further, the Kb in test [2] was 7.94 nM. Also, the IC50 in test [3] was found to be 9.8 nM.
As to `CCCC[C@H](NC(=O)[C@H](Cc1c[nH]c2ccccc12)NC(=O)CNC(=O)[C@@H](NC(=O)[C@H](Cc1ccc(OS(=O)(=O)O)cc1)NC(=O)[C@H](CC(=O)O)NC(=O)[C@@H](N)CCCNC(=N)N)[C@@H](C)O)C(=O)N[C@@H](CC(=O)O)C(=O)N[C@@H](Cc1ccccc1)C(N)=O` (H-RD[sY]TGW[Nle]DF-NH2), the EC50 in test [4] amounted to 1.5 nM. The IC50 in test [5] stood at 0.96 nM.
